In ChEMBL document CHEMBL1154087, “Novel orally active NPY Y5 receptor antagonists: Synthesis and structure-activity relationship of spiroindoline class compounds” (Bioorg Med Chem, 2009):
pIC50: −log10 of the molar value. Activity calls are given as the source filed them. The rule behind the calls is not given here.

Legend:
[1] = target: T1, Neuropeptide Y receptor type 5 (Homo sapiens, UniProt Q15761); test: Binding affinity to human neuropeptide Y5 receptor
T1 sequence (Q15761 whole entry): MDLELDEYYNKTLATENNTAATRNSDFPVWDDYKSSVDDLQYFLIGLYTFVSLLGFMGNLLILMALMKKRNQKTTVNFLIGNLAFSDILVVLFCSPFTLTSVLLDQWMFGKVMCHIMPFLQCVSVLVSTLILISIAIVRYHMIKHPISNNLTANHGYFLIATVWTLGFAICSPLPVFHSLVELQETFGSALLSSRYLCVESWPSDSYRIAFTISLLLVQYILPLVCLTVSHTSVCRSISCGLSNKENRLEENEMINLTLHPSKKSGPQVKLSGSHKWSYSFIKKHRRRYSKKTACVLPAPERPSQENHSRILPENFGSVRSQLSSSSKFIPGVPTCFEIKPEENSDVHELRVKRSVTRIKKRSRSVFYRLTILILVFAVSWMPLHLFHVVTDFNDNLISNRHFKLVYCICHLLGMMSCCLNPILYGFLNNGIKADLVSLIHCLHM

[2] = Ratio of drug level in brain to plasma in Sprague-Dawley rat at 3 mg/kg, iv after 10 mins; format: ADME, organism-based; parameters: dose 3 mg/kg, route intravenous
How it was run: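 Rats (n = 2) dosed iv at 3 mpk. Brain and plasma concentrations taken 10 min after dosing, and brain penetration expressed as the brain/plasma ratio.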

Rattus norvegicus [3] = test: Suppression of Y5 agonist bovine pancreatic peptide-induced food intake in po dosed Sprague-Dawley rat assessed as minimum effective dose treated 1 hr before peptide administration measured after 2 hrs; format: functional
How it was run: (§1)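 bPP (5 µg) given ICV to SD rats in 10 µL of 10 mM PBS containing 0.05% BSA. Compound suspended in 0.5% methylcellulose in distilled water and given orally (5 mL/kg) 1 h before bPP. Cumulative food intake recorded over 0–2 h; n = 7 or more. MED is the lowest dose with a statistically significant reduction versus vehicle (P < 0.05 or P < 0.01).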

[4] = Oral bioavailability in Sprague-Dawley rat at 10 mg/kg; format: ADME, organism-based; conditions: in vivo
How it was run: (§2)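 Sprague-Dawley rats (n = 2) given 3 mpk iv and 10 mpk po. Plasma sampled at 5 min, 1 h and 4 h after iv dosing and at 0.5 h, 1 h and 2 h after po dosing. F, CL_tot, AUC and other PK parameters calculated by the trapezoidal method.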

[5] = Cmax in Sprague-Dawley rat at 10 mg/kg, po and 3 mg/kg, iv; format: ADME, organism-based; conditions: in vivo; how it was run: as §2
[6] = AUC in Sprague-Dawley rat at 10 mg/kg, po and 3 mg/kg, iv; format: ADME, organism-based; conditions: plasma; how it was run: as §2
[7] = Total clearance in Sprague-Dawley rat at 10 mg/kg, po and 3 mg/kg, iv; format: ADME, organism-based; conditions: in vivo; how it was run: as §2
[8] = Tmax in Sprague-Dawley rat at 10 mg/kg, po and 3 mg/kg, iv; format: ADME, organism-based; conditions: in vivo; how it was run: as §2
[9] = Lipophilicity, calculated log D at pH 7.4
Mus musculus [10] = test: Reduction in body weight in diet-induced obese C57BL/6J mouse at 100 mg/kg, po; format: functional, organism-based; parameters: dose 100 mg/kg
Brain = test: Drug level in Sprague-Dawley rat brain at 10 mg/kg, po after 2 hrs; format: ADME, organism-based; parameters: dose 10 mg/kg, route oral; conditions: in vivo
How it was run: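 SD rats dosed orally at 10 mg/kg. Brain concentration measured 2 h after dosing and expressed as nmol/g.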

Mus musculus [11] = test: Reduction in cumulative food intake in diet-induced obese C57BL/6J mouse at 30 mg/kg, po after 13 days relative to control; format: functional; parameters: scale not given: the % may be the effect or the level left
Mus musculus [12] = organism: Mus musculus; test: Reduction in body weight in Y5 receptor knock-out diet-induced obese C57BL/6J mouse; format: functional, organism-based
Rattus norvegicus [13] = test: Suppression of Y5 agonist bovine pancreatic peptide-induced food intake in Sprague-Dawley rat at 1 mg/kg, po treated 1 hr before peptide administration measured after 2 hrs; format: functional; how it was run: as §1
Mus musculus [14] = test: Reduction in body weight in diet-induced obese C57BL/6J mouse at 30 mg/kg, po after 13 days; format: functional, organism-based; parameters: dose 30 mg/kg
Rattus norvegicus [15] = test: Suppression of Y5 agonist bovine pancreatic peptide-induced food intake in Sprague-Dawley rat at 3 mg/kg, po treated 1 hr before peptide administration measured after 2 hrs; format: functional; how it was run: as §1
Rattus norvegicus [16] = test: Suppression of Y5 agonist bovine pancreatic peptide-induced food intake in Sprague-Dawley rat at 10 mg/kg, po treated 1 hr before peptide administration measured after 2 hrs; format: functional; how it was run: as §1

SMILES: CS(=O)(=O)N1CC2(CCN(C(=O)Nc3ccc(-n4cccn4)cc3)CC2)c2ccccc21
- pIC50 [1]: 8.49

SMILES: CCS(=O)(=O)N1CC2(CCN(C(=O)Nc3cn(-c4ccccc4F)cn3)CC2)c2ccccc21
- Kp at 10 min [2]: 0.25
- pIC50 [1]: 8.48
- MED (Rattus norvegicus [3]): 3 mg/kg
- bioavailability [4]: 23%

SMILES: CS(=O)(=O)N1CC2(CCN(C(=O)Nc3ncc(-c4ccccc4)s3)CC2)c2ccccc21
- pIC50 [1]: 8.66

SMILES: CCS(=O)(=O)N1CC2(CCN(C(=O)Nc3cn(-c4cccc(F)c4)cn3)CC2)c2ccccc21
- Kp at 10 min [2]: 0.18
- pIC50 [1]: 8.52
- MED (Rattus norvegicus [3]): 30 mg/kg
- bioavailability [4]: 23%

SMILES: CS(=O)(=O)N1CC2(CCN(C(=O)Nc3ccc4ccccc4n3)CC2)c2ccccc21
- pIC50 [1]: 8.21

SMILES: CS(=O)(=O)N1CC2(CCN(C(=O)Nc3nc4cc(Cl)ccc4o3)CC2)c2ccccc21
- pIC50 [1]: 8.30

SMILES: Cn1ccnc1-c1ccc(NC(=O)N2CCC3(CC2)CN(S(C)(=O)=O)c2ccccc23)cc1
- pIC50 [1]: 8.05

SMILES: CS(=O)(=O)N1CC2(CCN(C(=O)Nc3ccc(-c4ccccn4)cc3)CC2)c2ccccc21
- Kp at 10 min [2]: 0.22
- MED (Rattus norvegicus [3]): > 100 mg/kg
- Cmax [5]: 0.6 µM
- AUC [6]: 1.8 µM·h
- clearance [7]: 24.4 mL/min/kg
- Tmax [8]: 0.25 h

SMILES: CCS(=O)(=O)N1CC2(CCN(C(=O)Nc3cn(-c4ccccc4OC)cn3)CC2)c2ccccc21
- pIC50 [1]: 8.31
- MED (Rattus norvegicus [3]): > 30 mg/kg

SMILES: CC(=O)c1ccc(NC(=O)N2CCC3(CC2)CN(S(C)(=O)=O)c2ccccc23)cc1
- pIC50 [1]: 8.57

SMILES: CS(=O)(=O)N1CC2(CCN(C(=O)Nc3ccc(-c4cccnc4)cc3)CC2)c2ccccc21
- MED (Rattus norvegicus [3]): 100 mg/kg
- Cmax [5]: 4.7 µM
- AUC [6]: 12.7 µM·h
- clearance [7]: 13.3 mL/min/kg
- Tmax [8]: 1 h

SMILES: CS(=O)(=O)N1CC2(CCN(C(=O)Nc3ccc(-c4nccs4)cc3)CC2)c2ccccc21
- pIC50 [1]: 8.62

SMILES: CS(=O)(=O)N1CC2(CCN(C(=O)Nc3cn(-c4ccccc4)cn3)CC2)c2ccccc21
- Kp at 10 min [2]: 0.1
- pIC50 [1]: 8.62
- MED (Rattus norvegicus [3]): > 30 mg/kg
- bioavailability [4]: 27%
- AUC [6]: 25.3 µM·h
- clearance [7]: 3.9 mL/min/kg
- logD [9]: 2.15

SMILES: CS(=O)(=O)N1CC2(CCN(C(=O)Nc3nnc(-c4ccccc4)s3)CC2)c2ccccc21
- pIC50 [1]: 8.47

SMILES: CS(=O)(=O)N1CC2(CCN(C(=O)Nc3ccc(-n4nccn4)cc3)CC2)c2ccccc21
- pIC50 [1]: 7.39

SMILES: CS(=O)(=O)N1CC2(CCN(C(=O)Nc3cnc4ccccc4c3)CC2)c2ccccc21
- pIC50 [1]: 8.27

SMILES: CS(=O)(=O)N1CC2(CCN(C(=O)Nc3ccc(Oc4ccccc4)cc3)CC2)c2ccccc21
- pIC50 [1]: 8.59

SMILES: COc1cccc2sc(NC(=O)N3CCC4(CC3)CN(S(C)(=O)=O)c3ccccc34)nc12
- pIC50 [1]: 8.05

SMILES: CS(=O)(=O)N1CC2(CCN(C(=O)Nc3ccc(-c4cscn4)cc3)CC2)c2ccccc21
- pIC50 [1]: 8.55

SMILES: CS(=O)(=O)N1CC2(CCN(C(=O)Nc3cc(-c4ccccc4)n[nH]3)CC2)c2ccccc21
- Kp at 10 min [2]: 0.02
- pIC50 [1]: 8.85
- MED (Rattus norvegicus [3]): > 30 mg/kg
- bioavailability [4]: 13%
- logD [9]: 3.08

SMILES: CCS(=O)(=O)N1CC2(CCN(C(=O)Nc3cn(-c4ccc(F)cc4)cn3)CC2)c2ccccc21
- pIC50 [1]: 8.39
- MED (Rattus norvegicus [3]): > 30 mg/kg

SMILES: CS(=O)(=O)N1CC2(CCN(C(=O)Nc3ccc(C(=O)c4ccccc4)cc3)CC2)c2ccccc21
- pIC50 [1]: 9.17

SMILES: CS(=O)(=O)N1CC2(CCN(C(=O)Nc3ccc(-c4ccncc4)cc3)CC2)c2ccccc21
- MED (Rattus norvegicus [3]): 10 mg/kg
- Cmax [5]: 5.5 µM
- Activity (Mus musculus [10]): inactive
- AUC [6]: 10.8 µM·h
- clearance [7]: 17.8 mL/min/kg
- Tmax [8]: 1 h

SMILES: CS(=O)(=O)N1CC2(CCN(C(=O)Nc3cc(-c4ccccc4)no3)CC2)c2ccccc21
- Kp at 10 min [2]: 0.22
- pIC50 [1]: 8.89
- MED (Rattus norvegicus [3]): > 30 mg/kg
- bioavailability [4]: 23%
- logD [9]: 2.53

SMILES: CS(=O)(=O)N1CC2(CCN(C(=O)Nc3ccc(Cl)nc3)CC2)c2ccccc21
- pIC50 [1]: 7.96

SMILES: CCS(=O)(=O)N1CC2(CCN(C(=O)Nc3cn(-c4ccccc4)cn3)CC2)c2ccccc21
- Drug uptake (Brain): 0.64 nmol/g
- Activity (Mus musculus [11]): 8.8%
- Activity (Mus musculus [12]): inactive
- Kp at 10 min [2]: 0.22
- inhibition in vivo at 1 mg/kg (Rattus norvegicus [13]): 34%
- pIC50 [1]: 8.47
- Activity (Rattus norvegicus [3]): Dose-dependent effect
- MED (Rattus norvegicus [3]): 3 mg/kg
- bioavailability [4]: 37%
- AUC [6]: 58.9 µM·h
- Activity (Mus musculus [14]): Active
- inhibition in vivo at 3 mg/kg (Rattus norvegicus [15]): 45%
- clearance [7]: 2.5 mL/min/kg
- inhibition in vivo at 10 mg/kg (Rattus norvegicus [16]): 57%

SMILES: CS(=O)(=O)N1CC2(CCN(C(=O)Nc3ccc(Cl)cn3)CC2)c2ccccc21
- pIC50 [1]: 8.15

SMILES: CS(=O)(=O)N1CC2(CCN(C(=O)Nc3cn(-c4cccc(F)c4)cn3)CC2)c2ccccc21
- pIC50 [1]: 8.74
- MED (Rattus norvegicus [3]): > 30 mg/kg

SMILES: CS(=O)(=O)N1CC2(CCN(C(=O)Nc3ccc4ncccc4c3)CC2)c2ccccc21
- Kp at 10 min [2]: 0.03
- pIC50 [1]: 8.60
- MED (Rattus norvegicus [3]): > 30 mg/kg
- bioavailability [4]: 24%
- logD [9]: 2.74

SMILES: CCS(=O)(=O)N1CC2(CCN(C(=O)Nc3cn(-c4cccc(OC)c4)cn3)CC2)c2ccccc21
- Kp at 10 min [2]: 0.11
- pIC50 [1]: 8.70
- MED (Rattus norvegicus [3]): 10 mg/kg
- bioavailability [4]: 50.1%

SMILES: CCS(=O)(=O)N1CC2(CCN(C(=O)Nc3cn(-c4ccc(OC)cc4)cn3)CC2)c2ccccc21
- pIC50 [1]: 8.49

SMILES: CS(=O)(=O)N1CC2(CCN(C(=O)Nc3cccnc3)CC2)c2ccccc21
- pIC50 [1]: < 6.00

SMILES: CS(=O)(=O)N1CC2(CCN(C(=O)Nc3ccc(-c4ccco4)cc3)CC2)c2ccccc21
- pIC50 [1]: 8.38

SMILES: CS(=O)(=O)N1CC2(CCN(C(=O)Nc3cn(-c4ccccc4F)cn3)CC2)c2ccccc21
- pIC50 [1]: 8.41
- MED (Rattus norvegicus [3]): > 30 mg/kg
